The record followed here is ChEMBL document CHEMBL2169746, “Design, synthesis, and antitumor evaluation of 2,4,6-triaryl pyridines containing chlorophenyl and phenolic moiety” (Eur J Med Chem, 2012).

In one assay the test system is DU-145. In words: Cytotoxicity against human DU145 cells after 2 days by cell counting kit-8 analysis. Particulars: DU-145, 48 h. It is filed as functional, cell-based. The procedure, abridged: (§1)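 Cells grown per supplier's instructions, seeded at 2-4 × 10⁴ cells/well and incubated overnight in medium with 10% FBS at 37 °C, 5% CO₂. On day 2, after 4 h FBS starvation, medium was replaced with medium containing graded compound concentrations. Absorbance read at 450 nm. IC50 from a four-parameter logistic fit. Three independent experiments in triplicate, mean ± S.D.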
A general note: Tetrazolium assays rely on reduction of a dye to a coloured formazan, in cell work by metabolically active cells.

For another assay, the system named is T47D. As to the kind of experiment: Cytotoxicity against human T47D cells after 2 days by cell counting kit-8 analysis. It is filed as functional, cell-based. Particulars: 48 h. The procedure, abridged:
as §1

The subject of a further assay is HCT-15. As to the kind of experiment: Cytotoxicity against human HCT15 cells after 2 days by cell counting kit-8 analysis. It is filed as functional, cell-based. Particulars: HCT-15, 48 h. The procedure, abridged: as §1
Assay [1] concerns the target DNA topoisomerase 2-alpha (Homo sapiens) (UniProt P11388). In words: Inhibition of human DNA topoisomerase-2alpha-mediated relaxation of supercoiled pBR322 at 100 uM after 30 mins using ethidium bromide staining by agarose gel electrophoresis. The procedure, abridged: (§2)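 200 ng supercoiled pBR322 with 1 unit human topo IIα, with or without compound. Buffer was 10 mM Tris-HCl pH 7.9, 50 mM NaCl, 5 mM MgCl₂, 1 mM EDTA, 1 mM ATP and bovine serum albumin. Incubated 30 min at 30 °C, stopped with EDTA. Products run on 1% agarose gel, 25 V, 4 h, TAE buffer. Compound stocks 20 mM in DMSO.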

Assay [2] addresses T1, DNA topoisomerase 1 (Homo sapiens) (UniProt P11387).
T1 sequence (whole entry): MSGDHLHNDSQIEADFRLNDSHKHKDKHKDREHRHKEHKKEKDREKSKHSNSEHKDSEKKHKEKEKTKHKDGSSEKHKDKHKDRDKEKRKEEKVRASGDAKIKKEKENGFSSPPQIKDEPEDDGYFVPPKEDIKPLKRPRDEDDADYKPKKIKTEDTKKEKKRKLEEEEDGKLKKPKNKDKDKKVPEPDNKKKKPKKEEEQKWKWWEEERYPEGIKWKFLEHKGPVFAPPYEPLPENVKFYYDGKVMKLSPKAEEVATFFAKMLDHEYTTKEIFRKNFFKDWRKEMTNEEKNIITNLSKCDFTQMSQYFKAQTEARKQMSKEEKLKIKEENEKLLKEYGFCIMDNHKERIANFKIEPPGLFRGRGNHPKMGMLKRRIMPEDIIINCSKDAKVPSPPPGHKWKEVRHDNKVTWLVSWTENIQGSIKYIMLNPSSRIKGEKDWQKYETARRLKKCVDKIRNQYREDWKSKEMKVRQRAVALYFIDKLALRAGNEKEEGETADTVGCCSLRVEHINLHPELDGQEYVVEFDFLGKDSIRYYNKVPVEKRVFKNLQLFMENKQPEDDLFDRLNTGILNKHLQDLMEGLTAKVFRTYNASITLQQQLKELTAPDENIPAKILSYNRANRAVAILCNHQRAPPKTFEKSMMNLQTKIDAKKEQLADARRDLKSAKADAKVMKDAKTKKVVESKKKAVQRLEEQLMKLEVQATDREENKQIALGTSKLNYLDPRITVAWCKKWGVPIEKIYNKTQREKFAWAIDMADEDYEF
As to the kind of experiment: Inhibition of recombinant human DNA topoisomerase-1-mediated relaxation of supercoiled pBR322 at 20 uM after 30 mins using ethidium bromide staining by agarose gel electrophoresis. In outline:
(§3)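 Compounds from 20 mM DMSO stocks. 100 ng pBR322 plasmid DNA with 1 unit recombinant human topo I, with or without compound, 37 °C for 30 min. Relaxation buffer was 10 mM Tris-HCl pH 7.9, 150 mM NaCl, 0.1% BSA, 1 mM spermidine. Relaxation of supercoiled DNA assessed by gel imaging.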

Assay [3] concerns the target DNA topoisomerase 2-alpha (Homo sapiens) (UniProt P11388). As to the kind of experiment: Inhibition of human DNA topoisomerase-2alpha-mediated relaxation of supercoiled pBR322 at 20 uM after 30 mins using ethidium bromide staining by agarose gel electrophoresis. In outline:
as §2

Assay [4] deals with T1, DNA topoisomerase 1 (Homo sapiens). As to the kind of experiment: Inhibition of recombinant human DNA topoisomerase-1-mediated relaxation of supercoiled pBR322 at 100 uM after 30 mins using ethidium bromide staining by agarose gel electrophoresis. The procedure, abridged:
as §3

The next assay relates to HEK293. As to the kind of experiment: Cytotoxicity against human HEK293 cells after 2 days by cell counting kit-8 analysis. It is filed as cell-based. To be noted: HEK293, 48 h. In outline:
as §1

DNA topoisomerase 2-alpha (Homo sapiens), sequence (P11388 whole entry): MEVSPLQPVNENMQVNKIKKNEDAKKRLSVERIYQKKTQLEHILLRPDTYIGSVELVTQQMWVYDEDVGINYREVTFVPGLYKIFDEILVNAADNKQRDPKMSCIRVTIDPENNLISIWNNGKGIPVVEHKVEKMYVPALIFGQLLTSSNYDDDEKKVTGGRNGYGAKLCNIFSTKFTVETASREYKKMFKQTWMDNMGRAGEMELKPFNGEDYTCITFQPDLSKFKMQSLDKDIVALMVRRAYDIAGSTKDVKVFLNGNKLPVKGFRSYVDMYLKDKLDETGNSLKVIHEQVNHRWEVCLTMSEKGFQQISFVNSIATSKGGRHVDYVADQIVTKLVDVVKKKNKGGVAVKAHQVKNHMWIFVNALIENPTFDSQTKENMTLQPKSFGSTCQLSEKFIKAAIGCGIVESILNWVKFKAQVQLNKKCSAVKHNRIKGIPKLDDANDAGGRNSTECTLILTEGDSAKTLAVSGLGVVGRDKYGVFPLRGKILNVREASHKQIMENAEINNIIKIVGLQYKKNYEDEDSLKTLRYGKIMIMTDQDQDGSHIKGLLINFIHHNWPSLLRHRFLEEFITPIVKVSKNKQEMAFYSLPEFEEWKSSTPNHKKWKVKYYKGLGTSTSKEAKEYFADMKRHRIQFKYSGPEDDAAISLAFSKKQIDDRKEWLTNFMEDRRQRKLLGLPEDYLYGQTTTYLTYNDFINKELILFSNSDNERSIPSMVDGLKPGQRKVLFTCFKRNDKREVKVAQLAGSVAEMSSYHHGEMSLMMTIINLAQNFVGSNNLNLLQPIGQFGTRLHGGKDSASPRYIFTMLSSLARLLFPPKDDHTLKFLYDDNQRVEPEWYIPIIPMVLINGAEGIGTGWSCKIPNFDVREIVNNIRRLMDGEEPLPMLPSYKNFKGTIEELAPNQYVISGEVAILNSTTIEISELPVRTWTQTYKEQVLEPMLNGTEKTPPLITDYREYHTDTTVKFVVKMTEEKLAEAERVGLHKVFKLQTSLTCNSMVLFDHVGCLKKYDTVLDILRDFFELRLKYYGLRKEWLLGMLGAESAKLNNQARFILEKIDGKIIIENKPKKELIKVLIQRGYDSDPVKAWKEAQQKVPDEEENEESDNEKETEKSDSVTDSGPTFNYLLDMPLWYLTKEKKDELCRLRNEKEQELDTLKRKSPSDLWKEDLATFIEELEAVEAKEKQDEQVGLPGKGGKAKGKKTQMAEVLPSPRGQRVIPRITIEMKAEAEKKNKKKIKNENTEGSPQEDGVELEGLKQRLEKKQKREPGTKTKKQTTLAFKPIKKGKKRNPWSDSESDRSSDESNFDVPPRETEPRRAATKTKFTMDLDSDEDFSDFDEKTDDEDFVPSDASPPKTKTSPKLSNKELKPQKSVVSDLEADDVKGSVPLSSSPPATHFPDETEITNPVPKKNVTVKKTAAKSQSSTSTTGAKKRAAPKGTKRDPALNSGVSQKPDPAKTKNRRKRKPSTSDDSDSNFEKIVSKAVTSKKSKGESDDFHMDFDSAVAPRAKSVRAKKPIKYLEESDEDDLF

With `Oc1ccc(-c2cc(-c3cccc(Cl)c3)nc(-c3cccs3)c2)cc1`, the IC50 in the assay with DU-145 came to 5.74 µM; in the assay on T47D, 5.35 µM; with HCT-15, 5.05 µM; with HEK293, 2.72 µM. Further, the inhibition came out at 72.4% in assay [1], 0% in assay [2], 0% in assay [3] and 52.4% in assay [4].
With `Oc1cccc(-c2cc(-c3ccc(Cl)cc3)nc(-c3ccccn3)c2)c1`, the IC50 worked out at 8.09 µM in the assay with DU-145, 13.9 µM in the assay on T47D, 13.5 µM with HCT-15 and 14 µM with HEK293. In addition, the inhibition amounted to 59.4% in assay [1], 0% in assay [2], 13.1% in assay [3] and 30% in assay [4].
For `Oc1ccc(-c2cc(-c3cccnc3)nc(-c3cccc(Cl)c3)c2)cc1`, the IC50 in the assay with DU-145 turned out to be 22.9 µM; with T47D, 25.7 µM; with HCT-15, 21.3 µM; in the assay with HEK293, 25.7 µM. Moreover, the inhibition in assay [1] amounted to 46.9%; in assay [2], 0%; in assay [3] it was 0%; in assay [4] it was 55.2%.
Turning to `Oc1ccc(-c2cc(-c3cccc(Cl)c3)nc(-c3ccccn3)c2)cc1`, the half-inhibitory concentration (IC50) in the assay on DU-145 came to 35.2 µM; in the assay with T47D, 27.9 µM; in the assay with HCT-15, 28.2 µM; with HEK293 it was 25.4 µM. Also, the inhibition in assay [1] was found to be 67.5%; in assay [2], 0%; in assay [3], 0%; in assay [4], 59.4%.
With `Oc1ccc(-c2cc(-c3ccccc3)nc(-c3ccc(Cl)cc3)c2)cc1`, the concentration for half-maximal inhibition (IC50) in the assay on DU-145 was 7.27 µM; in the assay on T47D it was 4.27 µM; in the assay with HCT-15 it was 6.92 µM; with HEK293 it was 4.81 µM. Also, the inhibition worked out at 80.9% in assay [1], 55.2% in assay [2], 44.6% in assay [3] and 68% in assay [4].
`Oc1cccc(-c2cc(-c3ccc(Cl)cc3)nc(-c3cccs3)c2)c1`: the IC50 with DU-145 is 11.6 µM; with T47D, 10.5 µM; in the assay on HCT-15 it was 9.28 µM; in the assay on HEK293, 11.8 µM. For the same compound, the inhibition in assay [1] was determined as 75.5%; in assay [3] it was 54.2%; in assay [4] it was 15.1%.
As to `Oc1ccc(-c2cc(-c3ccc(Cl)cc3)nc(-c3ccsc3)c2)cc1`, the IC50 worked out at 6.94 µM in the assay with DU-145, 5.49 µM in the assay on T47D, 6.24 µM in the assay with HCT-15 and 4.86 µM in the assay with HEK293. For the same compound, the inhibition was 83.6% in assay [1], 30.7% in assay [2], 67.1% in assay [3] and 47.7% in assay [4].
As for `Oc1cccc(-c2cc(-c3cccc(Cl)c3)nc(-c3ccco3)c2)c1`, the IC50 is 2.02 µM with DU-145, 3.57 µM in the assay with T47D, 2.46 µM in the assay with HCT-15 and 2.53 µM in the assay with HEK293. The inhibition in assay [1] was 70.1%; in assay [3], 4.8%; in assay [4], 5.5%.
`Oc1ccc(-c2cc(-c3cccc(Cl)c3)nc(-c3ccco3)c2)cc1`: the IC50 stood at 5.75 µM in the assay on DU-145, 5.22 µM in the assay on T47D, 8.02 µM with HCT-15 and 2.88 µM in the assay with HEK293. For the same compound, the inhibition in assay [1] was 71.3%; in assay [3], 0%; in assay [4], 25.5%.
On to `Oc1cccc(-c2cc(-c3ccccc3)nc(-c3ccc(Cl)cc3)c2)c1`, for which the IC50 was determined as 11.2 µM in the assay with DU-145, 11.3 µM in the assay with T47D, 8.11 µM in the assay on HCT-15 and 11.6 µM in the assay on HEK293. Also, the results for the inhibition in assay [1], in assay [3] and in assay [4] were 76.3%, 53% and 7.1%, respectively.
Consider `Oc1ccc(-c2cc(-c3ccc(Cl)cc3)nc(-c3cccs3)c2)cc1`, for which the IC50 with DU-145 stood at 7.66 µM; in the assay on T47D, 6.45 µM; in the assay on HCT-15, 6.47 µM; with HEK293 it was 4.52 µM. For the same compound, the inhibition in assay [1] is 77.2%; in assay [2], 0%; in assay [3], 22%; in assay [4] it was 38.8%.
For the compound `Oc1cccc(-c2cc(-c3ccncc3)nc(-c3ccc(Cl)cc3)c2)c1`, the IC50 turned out to be 2.51 µM in the assay on DU-145, 3.33 µM in the assay with T47D, 2.63 µM in the assay on HCT-15 and 2.89 µM in the assay on HEK293. Besides, the figures for the inhibition in assay [1], in assay [3] and in assay [4] were 51.7%, 12.9% and 8%, respectively.
As to `Oc1ccc(-c2cc(-c3ccsc3)nc(-c3cccc(Cl)c3)c2)cc1`, the IC50 in the assay with DU-145 was 6.22 µM; in the assay on T47D, 7.39 µM; in the assay on HCT-15, 5.76 µM; with HEK293 it was 2.67 µM. Also, the inhibition in assay [1] came to 83.7%; in assay [3], 0%; in assay [4] it was 26%.
As to `Oc1ccc(-c2cc(-c3ccc(Cl)cc3)nc(-c3ccccn3)c2)cc1`, the IC50 with DU-145 was 22.5 µM; in the assay with T47D it was 25.9 µM; in the assay on HCT-15, 21.3 µM; in the assay on HEK293 it was 27.2 µM. Further, the values for the inhibition in assay [1], in assay [3] and in assay [4] were 66.7%, 13.1% and 12.7%, respectively.
As to `Oc1cccc(-c2cc(-c3ccsc3)nc(-c3cccc(Cl)c3)c2)c1`, the IC50 in the assay with DU-145 is 3.33 µM; with T47D, 3.54 µM; in the assay with HCT-15 it was 2.51 µM; in the assay on HEK293, 3.18 µM. Besides, the inhibition in assay [1] came to 80.1%; in assay [3], 15.4%; in assay [4], 26.2%.
Turning to `Oc1cccc(-c2cc(-c3ccsc3)nc(-c3ccccc3Cl)c2)c1`, the IC50 came to 1.97 µM in the assay with DU-145, 2.44 µM with T47D, 2.5 µM with HCT-15 and 2.72 µM with HEK293. Moreover, the results for the inhibition in assay [1], in assay [3] and in assay [4] were 77.1%, 15.7% and 0%, respectively.

As a reminder, the IC50 is the concentration needed to halve the response being measured. For orientation: inhibition means the drop in the measured response relative to a control, in per cent.
